ChEMBL document CHEMBL1157893, “The discovery and structure-activity relationships of pyrano[3,4-b]indole based inhibitors of hepatitis C virus NS5B polymerase” (Bioorg Med Chem Lett, 2010)

Columns and labels:
[1] = Cytotoxicity against human HuH7 cells assessed as BrdU incorporation in to cellular DNA by counter assay; type: cell-based, Huh-7
Method in brief: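 General cytotoxicity counter assay run alongside the replicon assay, read out as BrdU incorporation into cellular DNA.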

Hepatitis C virus [2] = experiment: Antiviral activity against HCV 1b BB7 infected in human HuH7 cells after 3 days by ELISA; type: functional, organism-based, Hepacivirus hominis; conditions: genotype 1b BB7, Huh-7, 72 h
Method in brief: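 HCV replicon cells; viral replication measured by ELISA against NS5A.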

Hepatitis C virus [3] = experiment: Inhibition of HCV 1b BB7 NS5B Cdelta21 polymerase expressed in Escherichia coli after 120 mins; type: functional, Hepatitis C virus subtype 1b; conditions: BB7, 2 h
Method in brief: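 RdRp assay with 24 nM NS5BdCT21-His in 20 mM HEPES pH 7.5, 5 mM MgCl₂, 1 mM DTT, 0.05 mg/ml BSA and NTPs. Enzyme preincubated with compound (3 nM–30) 15 min at room temperature, then reacted 120 min at room temperature. Radiolabeled RNA collected on filters and counted by scintillation. IC50 from sigmoidal variable-slope dose–response fit, relative to no-compound controls.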

[4] = Inhibition of HCV BK NS5B polymerase; design: species or system Hepatitis C virus (isolate BK)
Hepatitis C virus [5] = experiment: Antiviral activity against HCV 1b BB7 infected in human HuH7 cells assessed as GAPDH RNA level after 3 days by RT-PCR analysis; type: functional, Hepacivirus hominis, genotype 1b BB7, Huh-7
Hepatitis C virus [6] = experiment: Antiviral activity against HCV 1b BB7 infected in human HuH7 cells assessed as total viral RNA level after 3 days by RT-PCR analysis; type: functional, Hepacivirus hominis, genotype 1b BB7, Huh-7
[7] = Apparent permeability from basolateral to apical side of human Caco-2 cells; type: ADME, cell-based
[8] = Ratio of apparent permeability from basolateral to apical side over apical to basolateral side in human Caco-2 cells
[9] = Apparent permeability from apical to basolateral side of human Caco-2 cells; type: ADME, cell-based

Row | SMILES | EC50 (Hepatitis C virus [2]) [µM] | IC50 (Hepatitis C virus [3]) [µM] | IC50 [4] [µM] | CC50 [1] [µM] | other results
1 | CCCCC(=O)N[C@H](C(=O)O)[C@@]1(CCC)OCCc2c1[nH]c1c(C)ccc(C#N)c21 (racemic) | > 100 | 5 |  | > 100 | 
2 | CCC[C@]1([C@H](NS(=O)(=O)c2ccccc2)C(=O)O)OCCc2c1[nH]c1c(C)ccc(C#N)c21 (racemic) | > 100 | 4 |  | > 100 | 
3 | CCC[C@]1([C@H](NC(=O)OCc2ccccc2)C(=O)O)OCCc2c1[nH]c1c(C)ccc(C#N)c21 (racemic) | 35 | 0.72 |  | 45 | 
4 | CCCCS(=O)(=O)N[C@H](C(=O)O)[C@@]1(CCC)OCCc2c1[nH]c1c(C)ccc(C#N)c21 (racemic) | > 100 | 3.6 |  | > 100 | 
5 | CCC[C@]1([C@@H](NS(C)(=O)=O)C(=O)O)OCCc2c1[nH]c1c(C)ccc(C#N)c21 (racemic) | > 100 | 13 |  | > 100 | 
6 | CC[C@H](C)[C@]1(CC(=O)O)OCCc2c1[nH]c1c(C)c(OCCn3cccn3)cc(C#N)c21 | 0.12 | 0.002 | 0.009 |  | Activity (Hepatitis C virus [5]): >20 µM; Activity (Hepatitis C virus [6]): 0.02 µM
7 | CCC[C@]1([C@H](NS(C)(=O)=O)C(=O)O)OCCc2c1[nH]c1c(C)ccc(C#N)c21 (racemic) | > 100 | 6 |  | > 100 | 
8 | Cc1ccc(C#N)c2c3c([nH]c12)[C@](CC(=O)O)(C1CCC1)OCC3 | 29.7 | 1.1 | 0.4 |  | 
9 | CCC[C@]1(C(=O)O)OCCc2c1[nH]c1c(C)ccc(C#N)c21 |  |  | 0.7 |  | Papp B→A [7]: 24.2 ×10⁻⁶ cm/s; Activity (Hepatitis C virus [5]): >30 µM; Activity (Hepatitis C virus [6]): 12 µM; efflux ratio [8]: 7.5; Papp A→B [9]: 3.2 ×10⁻⁶ cm/s
10 | CCC[C@]1([C@@H](NS(=O)(=O)c2ccccc2)C(=O)O)OCCc2c1[nH]c1c(C)ccc(C#N)c21 (racemic) | > 100 | 16 |  | > 100 | 
11 | CCC[C@]1([C@H](NC(C)=O)C(=O)O)OCCc2c1[nH]c1c(C)ccc(C#N)c21 (racemic) | > 100 | 1.7 |  | > 100 | 
12 | CCC[C@]1([C@@H](NC(=O)c2ccccc2)C(=O)O)OCCc2c1[nH]c1c(C)ccc(C#N)c21 (racemic) | > 100 | > 30 |  | > 100 | 
13 | CCC[C@]1([C@@H](NC(C)=O)C(=O)O)OCCc2c1[nH]c1c(C)ccc(C#N)c21 (racemic) | > 100 | 17 |  | > 100 | 
14 | C=CCOC(=O)N[C@H](C(=O)O)[C@@]1(CCC)OCCc2c1[nH]c1c(C)ccc(C#N)c21 (racemic) | > 100 | 5.9 |  | > 100 | 
15 | CCC[C@]1([C@H](NC(=O)OCC(C)C)C(=O)O)OCCc2c1[nH]c1c(C)ccc(C#N)c21 (racemic) | > 100 | 9.5 |  | > 100 | 
16 | CCC[C@]1(CC(=O)O)OCCc2c1[nH]c1c(C)c(OCCn3cccn3)cc(C#N)c21 | 0.88 | 0.005 | 0.012 |  | Activity (Hepatitis C virus [5]): >90 µM; Activity (Hepatitis C virus [6]): 0.14 µM
17 | CCC[C@]1([C@H](NC(=O)OC(C)C)C(=O)O)OCCc2c1[nH]c1c(C)ccc(C#N)c21 (racemic) | > 100 | 11 |  | > 100 | 
18 | CCC[C@]1([C@H](NC(=O)OC)C(=O)O)OCCc2c1[nH]c1c(C)ccc(C#N)c21 (racemic) | > 100 | 5.6 |  | > 100 | 
19 | CCCCS(=O)(=O)N[C@@H](C(=O)O)[C@@]1(CCC)OCCc2c1[nH]c1c(C)ccc(C#N)c21 (racemic) | > 100 | 22 |  | > 100 | 
20 | CCC[C@]1([C@H](NC(=O)c2ccccc2)C(=O)O)OCCc2c1[nH]c1c(C)ccc(C#N)c21 (racemic) | > 100 | 4.5 |  | > 100 | 
21 | CCC[C@]1([C@H](NC(=O)OCC)C(=O)O)OCCc2c1[nH]c1c(C)ccc(C#N)c21 (racemic) | > 100 | 7.2 |  | > 100 | 
22 | CCC[C@]1([C@H](NC(=O)OC(C)(C)C)C(=O)O)OCCc2c1[nH]c1c(C)ccc(C#N)c21 (racemic) | > 100 | 18 |  | > 100 | 
23 | CCCCC(=O)N[C@@H](C(=O)O)[C@@]1(CCC)OCCc2c1[nH]c1c(C)ccc(C#N)c21 (racemic) | > 100 | > 30 |  | > 100 | 

Continued, in another order:

Row | EC50 (Hepatitis C virus [2]) [µM] | IC50 (Hepatitis C virus [3]) [µM] | IC50 [4] [µM] | SMILES | CC50 [1] [µM] | other results
24 |  |  | 1.9 | O=C(O)CC1(CC2CC2)OCCc2c1[nH]c1c(Cl)ccc(Cl)c21 (stereo unspecified) |  | 
25 |  |  | 26 | CCOCC1(CC(=O)O)OCCc2c1[nH]c1c(Cl)ccc(Cl)c21 (stereo unspecified) |  | 
26 | 2.2 | 0.26 | 0.13 | CC[C@H](C)[C@]1(CC(=O)O)OCCc2c1[nH]c1c(C)ccc(C#N)c21 |  | Activity (Hepatitis C virus [5]): >10 µM; Activity (Hepatitis C virus [6]): 2.1 µM
27 |  |  | 0.76 | CCCCC1(CC(=O)O)OCCc2c1[nH]c1c(Cl)ccc(Cl)c21 (stereo unspecified) |  | 
28 |  |  | > 30 | O=C(O)CC1(C2CCCCC2)OCCc2c1[nH]c1c(Cl)ccc(Cl)c21 (stereo unspecified) |  | 
29 |  |  | 0.4 | O=C(O)CC1(CCC(F)(F)F)OCCc2c1[nH]c1c(Cl)ccc(Cl)c21 (stereo unspecified) |  | 
30 |  |  | 0.3 | CC(C#N)C1(CC(=O)O)OCCc2c1[nH]c1c(Cl)ccc(Cl)c21 (stereo unspecified) |  | 
31 |  |  | 7.3 | O=C(O)CC1(C2CC2)OCCc2c1[nH]c1c(Cl)ccc(Cl)c21 (stereo unspecified) |  | 
32 |  |  | > 24 | COCCC1(CC(=O)O)OCCc2c1[nH]c1c(Cl)ccc(Cl)c21 (stereo unspecified) |  | 
33 |  |  | 1.7 | CC/C=C/C1(CC(=O)O)OCCc2c1[nH]c1c(Cl)ccc(Cl)c21 (stereo unspecified) |  | 
34 |  |  | 6.3 | CCC1(CC(=O)O)OCCc2c1[nH]c1c(Cl)ccc(Cl)c21 (stereo unspecified) |  | 
35 |  |  | 0.37 | CCCC1(CC(=O)O)OCCc2c1[nH]c1c(Cl)ccc(Cl)c21 (stereo unspecified) |  | 
36 |  |  | 3.3 | O=C(O)CC1(C2CCCC2)OCCc2c1[nH]c1c(Cl)ccc(Cl)c21 (stereo unspecified) |  | 
37 |  |  | 9.4 | O=C(O)CC1(CC2CCCC2)OCCc2c1[nH]c1c(Cl)ccc(Cl)c21 (stereo unspecified) |  | 
38 |  |  | 7 | CC(C)C1(CC(=O)O)OCCc2c1[nH]c1c(Cl)ccc(Cl)c21 (stereo unspecified) |  | 
39 |  |  | > 30 | COCC1(CC(=O)O)OCCc2c1[nH]c1c(Cl)ccc(Cl)c21 (stereo unspecified) |  | 
40 |  | 4.9 | 3.2 | CCC(C)C1(CC(=O)O)OCCc2c1[nH]c1c(C)ccc(C#N)c21 (racemic) |  | 
41 |  |  | 0.15 | CCC(C)C1(CC(=O)O)OCCc2c1[nH]c1c(Cl)ccc(Cl)c21 (stereo unspecified) |  | 
42 | 13.1 | 0.4 | 0.3 | CCC[C@]1(CC(=O)O)OCCc2c1[nH]c1c(C)ccc(C#N)c21 | > 100 | Papp B→A [7]: 2.2 ×10⁻⁶ cm/s; Activity (Hepatitis C virus [5]): >160 µM; Activity (Hepatitis C virus [6]): 4.8 µM; efflux ratio [8]: 0.09; Papp A→B [9]: 24 ×10⁻⁶ cm/s
43 |  |  | 0.35 | O=C(O)CC1(C2CCC2)OCCc2c1[nH]c1c(Cl)ccc(Cl)c21 (stereo unspecified) |  | 
44 |  |  | 7 | CSCC1(CC(=O)O)OCCc2c1[nH]c1c(Cl)ccc(Cl)c21 (stereo unspecified) |  | 
45 |  |  | 27 | CC1(CC(=O)O)OCCc2c1[nH]c1c(Cl)ccc(Cl)c21 (stereo unspecified) |  | 
